Like-named read-outs stand apart in the source and are kept apart here.
Tests used:
patients with R/R AML = conditions: OTX015 monotherapy ref 10; cited from earlier work
[1] = system: patients with relapsed/refractory AML; experiment: Safety: treatment‐emergent adverse events and DLTs; assay type: in vivo, human
Summary of the method: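 3 + 3 dose escalation, daily dosing in 28-day cycles. Monotherapy was 1.5, 2.0 or 2.5 mg. TEAEs (first dose to 30 days post-discontinuation) were graded by NCI CTCAE v4.03 in all patients given ≥1 dose.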

[2] = system: relapsed/refractory acute myeloid leukemia; experiment: Clinical activity: IWG response, bone marrow blast change, PFS, OS; assay type: in vivo, human
Summary of the method: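 Adults (≥18 y) with relapsed/refractory AML got the test compound daily in 28-day cycles at 1.5, 2.0 or 2.5 mg as monotherapy. Response followed revised IWG AML criteria, comparing baseline bone marrow with at least 1 on-treatment marrow sample. Marrow was sampled at screening, C2D1 and as clinically indicated. Patients without a postbaseline sample were not evaluable. PFS and OS were summarised descriptively.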

[3] = Plasma mivebresib pharmacokinetics; assay type: in vivo, human
[4] = system: DCXR, HEXIM1, CD93, MYC, BCL2, PUMA, BIM gene expression in peripheral blood; assay type: in vivo, human; conditions: for pharmacodynamic effects (gene modulation) vs dose and drug exposure: peripheral blood, correlation with Cmax, P < .05
Summary of the method: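 Whole blood was drawn before and 6 h after the C1D1 monotherapy dose. RNA from it underwent whole-transcriptome sequencing, and marker expression was given as percent change from baseline. Linear regression related C1D1 plasma Cmax to biomarker change.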

[5] = system: patients with relapsed/refractory solid tumors; conditions: cited from earlier work
[6] = MIV‐mono n = 19, started MIV‐Ven n = 25
[7] = started arms (mono n = 19, combination n = 25)
[8] = PB, 6 hours after MIV‐mono administration, P < .001

Cc1sc2c(c1C)C(c1ccc(Cl)cc1)=N[C@@H](CC(=O)Nc1ccc(O)cc1)c1nnc(C)n1-2 [OTX015]
rate of diarrhea (patients with R/R AML): 34%
rate of nausea (patients with R/R AML): 22%
rate of vomiting (patients with R/R AML): 7%

CCS(=O)(=O)Nc1ccc(Oc2ccc(F)cc2F)c(-c2cn(C)c(=O)c3[nH]ccc23)c1 [mivebresib]
anemia, grade ≥3 mivebresib‐related TEAE ([1]; MIV‐mono n = 19): 26%
decreased appetite, TEAE frequency ([1]; MIV‐mono n = 19): 58%
decreased appetite, grade ≥3 ([1]; MIV‐mono n = 19): 11%
diarrhea, grade ≥3 ([1]; MIV‐mono n = 19): no grade ≥3
fatigue, TEAE frequency ([1]; MIV‐mono n = 19): 68%
fatigue, grade ≥3 ([1]; MIV‐mono n = 19): 21%
nausea, grade ≥3 ([1]; MIV‐mono n = 19): 5%
pneumonia, serious TEAE ([1]; MIV‐mono n = 19): 16%
AML progression (AML), serious TEAE [1, 6]: 16%
decreased appetite, mivebresib‐related TEAE [1, 6]: 42%
diarrhea, mivebresib‐related TEAE [1, 6]: 42%
dysgeusia, mivebresib‐related TEAE [1, 6]: 74%
febrile neutropenia, serious TEAE [1, 6]: 16%
grade ≥3 mivebresib‐related TEAEs, patients [1, 6]: 68%
serious adverse events (serious TEAEs regardless of relatedness), patients [1, 6]: 74%
thrombocytopenia, grade ≥3 mivebresib‐related TEAE [1, 6]: 32%
dose‐limiting toxicities (DLTs) ([1]; first 4 weeks, all dose levels): No DLTs occurred
ALT increased, AE related to mivebresib [1, 7]: 1 (5) No. of Patients (%)
AST increased, AE related to mivebresib [1, 7]: 0 (0) No. of Patients (%)
Anemia, AE related to mivebresib [1, 7]: 7 (37) No. of Patients (%)
Anemia, TEAE [1, 7]: 13 (68) No. of Patients (%)
Any TEAEs [1, 7]: 19 (100) No. of Patients (%)
Cough, TEAE [1, 7]: 6 (32) No. of Patients (%)
Decreased appetite, AE related to mivebresib [1, 7]: 8 (42) No. of Patients (%)
Decreased appetite, TEAE [1, 7]: 11 (58) No. of Patients (%)
Diarrhea, AE related to mivebresib [1, 7]: 8 (42) No. of Patients (%)
Diarrhea, TEAE [1, 7]: 9 (47) No. of Patients (%)
Dry mouth, AE related to mivebresib [1, 7]: 2 (11) No. of Patients (%)
Dysgeusia, AE related to mivebresib [1, 7]: 14 (74) No. of Patients (%)
Dysgeusia, TEAE [1, 7]: 15 (79) No. of Patients (%)
Dyspnea, TEAE [1, 7]: 6 (32) No. of Patients (%)
Epistaxis, AE related to mivebresib [1, 7]: 3 (16) No. of Patients (%)
Epistaxis, TEAE [1, 7]: 4 (21) No. of Patients (%)
Fatigue, AE related to mivebresib [1, 7]: 7 (37) No. of Patients (%)
Fatigue, TEAE [1, 7]: 13 (68) No. of Patients (%)
Febrile neutropenia, AE related to mivebresib [1, 7]: 0 (0) No. of Patients (%)
Febrile neutropenia, TEAE [1, 7]: 7 (37) No. of Patients (%)
Headache, AE related to mivebresib [1, 7]: 0 (0) No. of Patients (%)
Hyperbilirubinemia, TEAE [1, 7]: 6 (32) No. of Patients (%)
Hypokalemia, TEAE [1, 7]: 3 (16) No. of Patients (%)
Hypomagnesemia, TEAE [1, 7]: 2 (11) No. of Patients (%)
Muscular weakness, TEAE [1, 7]: 7 (37) No. of Patients (%)
Nausea, AE related to mivebresib [1, 7]: 7 (37) No. of Patients (%)
Nausea, TEAE [1, 7]: 9 (47) No. of Patients (%)
Neutrophil count decreased, AE related to mivebresib [1, 7]: 2 (11) No. of Patients (%)
Platelet count decreased, AE related to mivebresib [1, 7]: 2 (11) No. of Patients (%)
Stomatitis, AE related to mivebresib [1, 7]: 1 (5) No. of Patients (%)
Thrombocytopenia, AE related to mivebresib [1, 7]: 7 (37) No. of Patients (%)
Thrombocytopenia, TEAE [1, 7]: 10 (53) No. of Patients (%)
Vomiting, AE related to mivebresib [1, 7]: 5 (26) No. of Patients (%)
Vomiting, TEAE [1, 7]: 6 (32) No. of Patients (%)
WBC count decreased, AE related to mivebresib [1, 7]: 1 (5) No. of Patients (%)
Weight decreased, AE related to mivebresib [1, 7]: 2 (11) No. of Patients (%)
patients with an AE leading to discontinuation ([1]; whole study, MIV‐mono and MIV‐Ven): Seventeen
response: CRi ([2]; 19 patients who received MIV‐mono): 5%
median OS ([2]; MIV‐mono 1.5 mg): 15.7 weeks
median PFS ([2]; MIV‐mono 1.5 mg): 7.2 weeks
median OS ([2]; MIV‐mono 2.0 mg): 22.0 weeks
median PFS ([2]; MIV‐mono 2.0 mg): 13.9 weeks
median OS ([2]; MIV‐mono 2.5 mg): 12.6 weeks
median PFS ([2]; MIV‐mono 2.5 mg): 10.6 weeks
patients with FLT3 and NPM1 co‐occurrence who responded / had a reduction in BM blasts ([2]; MIV‐mono 3 patients, MIV‐Ven 4 patients): None
response: CRi ([2]; MIV‐mono group): 1 patient
patients with measurable reduction in BM blasts ([2]; assessable patients: 16 MIV‐mono, 15 only MIV‐Ven): 44%
Best IWG response: Aplasia [2, 7]: 0 (0) No. of Patients (%)
Best IWG response: CR [2, 7]: 0 (0) No. of Patients (%)
Best IWG response: CRi [2, 7]: 1 (5) No. of Patients (%)
Best IWG response: MLFS [2, 7]: 0 (0) No. of Patients (%)
Best IWG response: PR [2, 7]: 0 (0) No. of Patients (%)
Best IWG response: Resistant disease [2, 7]: 15 (79) No. of Patients (%)
Best IWG response: Unknown: Not assessable or insufficient data [2, 7]: 3 (16) No. of Patients (%)
steady‐state accumulation ratio ([3]; AUC0‐24 on C1D8 versus C1D1, daily dosing): approximately 2 fold
dose proportionality of PK ([3]; dose‐normalized C1D8 Cmax and AUC24 over the studied dosing range): approximately dose proportional
half-life ([3]; human, plasma, oral): 16.4 h
effect of venetoclax coadministration on mivebresib PK ([3]; monotherapy vs combination cohorts): no effect
BIM (proapoptotic gene) expression ([4]; 6 hours after MIV‐mono, P < .0005, data not shown): increased
BCL2 (antiapoptotic gene) expression ([4]; 6 hours after MIV‐mono, P < .01, data not shown): inhibited
PUMA (proapoptotic gene) expression ([4]; 6 hours after MIV‐mono, P < .064, data not shown): increased
CD93 expression [4, 8]: decrease
DCXR gene expression [4, 8]: increase
HEXIM1 gene expression [4, 8]: increase
MYC expression ([4]; PB, 6 hours after MIV‐mono administration, P < .083): decrease
pharmacodynamic effects (gene modulation) vs dose and drug exposure [4]: proportional to dose and drug exposure
pharmacodynamic effects (gene modulation) vs dose and drug exposure ([4]; listed as MIV‐mono): dose‐dependent
solid tumor recommended phase 2 dose [5]: 1.5 mg daily
